The values below come from ChEMBL document CHEMBL1157127, “Aplysinopsin analogs: Synthesis and anti-proliferative activity of substituted (Z)-5-(N-benzylindol-3-ylmethylene)imidazolidine-2,4-diones” (Bioorg Med Chem, 2010).

Format in all cases: functional, cell-based
The subject of one assay is A549. Nature of the assay: Antiproliferative activity against human A549 cells after 24 hrs by trypan blue exclusion assay. As to conditions: A549, 24 h. The method in brief:
(§1)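 Cells from ATCC. MCF-7 and MDA-231 grown in DMEM with 10% FBS and 1% L-glutamine; A549 and H460 in RPMI 1640 with glutamine, glucose, HEPES, sodium pyruvate and 10% FBS; all at 37 °C, 5% CO2. Treated 24 h at 1, 5, 10, 20 and 40 µM, with DMSO vehicle control. Viability by trypan blue dye exclusion, mean ± SD of four wells.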

For the next assay, the system named is NCI-H460. Nature of the assay: Antiproliferative activity against human H460 cells after 24 hrs by trypan blue exclusion assay. The conditions noted are these: NCI-H460, 24 h. An outline of the steps: as §1
The next assay has as its system MCF7. Kind of assay: Antiproliferative activity against human MCF7 cells after 24 hrs by trypan blue exclusion assay. The conditions noted are these: MCF7, 24 h. An outline of the steps:
as §1

Assay [1] can be described thus: Antiproliferative activity against human MDA231 cells after 24 hrs by trypan blue exclusion assay. The conditions noted are these: MDA-MB-231, 24 h. The method in brief:
as §1

As for `O=C1NC(=O)/C(=C/c2cn(Cc3ccc(F)cc3)c3ccccc23)N1`, the IC50 with A549 was 27.8 µM; with NCI-H460, 16.3 µM; in the assay on MCF7, 22.3 µM; in assay [1], 32.8 µM.
In the case of `Cc1ccc(Cn2cc(/C=C3\NC(=O)NC3=O)c3ccccc32)cc1`, the IC50 is 34.8 µM in the assay on A549, 26.1 µM with NCI-H460, 20.2 µM in the assay with MCF7 and 22.1 µM in assay [1].
In the case of `O=C1NC(=O)/C(=C/c2cn(Cc3ccccc3)c3ccc(Cl)cc23)N1`, the IC50 in the assay with A549 was found to be 29.7 µM; in the assay on NCI-H460 it was 26.9 µM; in the assay with MCF7, 9.2 µM; in assay [1], 18 µM.
The matching figures for `O=C1NC(=O)/C(=C/c2cn(Cc3ccccc3Br)c3ccccc23)N1`: 39.5 µM, 16.9 µM, 4.4 µM and 21.8 µM.
The corresponding values for `Cc1ccc2c(c1)c(/C=C1\NC(=O)NC1=O)cn2Cc1ccccc1` are 27.7 µM, 14.6 µM, 5.2 µM and 20.1 µM.
The corresponding values for `O=C1NC(=O)/C(=C/c2cn(Cc3ccccc3)c3ccc(Br)cc23)N1` are more than 40 µM, more than 40 µM, 7.6 µM and 12.4 µM.
With `O=C1NC(=O)/C(=C/c2cn(Cc3ccc([N+](=O)[O-])cc3)c3ccccc23)N1`, the IC50 was more than 40 µM with A549, more than 40 µM in the assay with NCI-H460, 10.9 µM in the assay on MCF7 and 23.3 µM in assay [1].
`N#Cc1ccc(Cn2cc(/C=C3\NC(=O)NC3=O)c3ccccc32)cc1`: the IC50 with A549 was more than 40 µM; with NCI-H460, 19.1 µM; in the assay on MCF7, 14.1 µM; in assay [1], 17.6 µM.
On to `COC(=O)c1ccc(Cn2cc(/C=C3\NC(=O)NC3=O)c3ccccc32)cc1`, for which the IC50 in the assay with A549 was more than 40 µM; in the assay with NCI-H460 it was 30.8 µM; in the assay with MCF7 it was 15.4 µM; in assay [1], 18.4 µM.
Regarding `COc1ccc(Cn2cc(/C=C3\NC(=O)NC3=O)c3cc(Br)ccc32)cc1`, the IC50 with A549 amounted to 25.2 µM; in the assay on NCI-H460, 22.3 µM; with MCF7, 16.4 µM; in assay [1], 23.2 µM.
The corresponding values for `O=C1NC(=O)/C(=C/c2cn(Cc3ccc(Cl)cc3)c3ccccc23)N1` are 25.4 µM, 25.4 µM, 21.4 µM and 25.3 µM.
As to `O=C1NC(=O)/C(=C/c2cn(Cc3ccccc3)c3ccccc23)N1`, the IC50 in the assay with A549 was more than 40 µM; in the assay with NCI-H460, 14.2 µM; with MCF7, 27.3 µM; in assay [1], 15.7 µM.
As to `COc1ccc2c(c1)c(/C=C1\NC(=O)NC1=O)cn2Cc1ccccc1`, the IC50 was more than 40 µM in the assay with A549, 28.4 µM in the assay with NCI-H460, 7.2 µM in the assay with MCF7 and 7 µM in assay [1].
The matching figures for `O=c1[nH]cc(F)c(=O)[nH]1` [FLUOROURACIL]: 5.4 µM, 2.7 µM, 15.2 µM and 3.5 µM.

As usually defined, the IC50 is the concentration that inhibits the measured activity by half.
